From ChEMBL document CHEMBL4257543, “Structural optimization and antibacterial evaluation of rhodomyrtosone B analogues against MRSA strains” (Medchemcomm, 2018) come the findings set out here.

Data set [1] has as its system Staphylococcus aureus. The experiment in a line: Antibacterial activity against Staphylococcus aureus ATCC 6538 by micro dilution susceptibility test. In kind it is functional. The essentials: (§1)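 Microbroth dilution MIC in Mueller–Hinton broth following CLSI guidelines, vancomycin as positive control; resazurin added as visible growth indicator. Assays run at least in triplicate.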

In data set [2] the test system is Staphylococcus aureus. Briefly: Antibacterial activity against Staphylococcus aureus CMCC 26003 by micro dilution susceptibility test. The class given is functional. The procedure, abridged:
as §1

The subject of data set [3] is Staphylococcus aureus. Briefly: Antibacterial activity against methicillin-resistant Staphylococcus aureus JCSC 4469 by micro dilution susceptibility test. The class given is functional. The procedure, abridged: as §1
The subject of data set [4] is Staphylococcus aureus. The experiment in a line: Antibacterial activity against methicillin-resistant Staphylococcus aureus N315 by micro dilution susceptibility test. In kind it is functional. The essentials: as §1
The test system of data set [5] is Paenibacillus polymyxa. The experiment in a line: Antibacterial activity against Bacillus polymyxa GIM 1.467 by micro dilution susceptibility test. In kind it is functional. The essentials:
(§2)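 Microbroth dilution MIC in Mueller–Hinton broth following CLSI guidelines, with vancomycin as positive control; assays run at least in triplicate.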

The subject of data set [6] is Paenibacillus polymyxa. The experiment in a line: Antibacterial activity against Bacillus polymyxa ATCC 842 by micro dilution susceptibility test. In kind it is functional. The procedure, abridged:
as §2

Data set [7] deals with Escherichia coli. Briefly: Antibacterial activity against Escherichia coli ATCC 8739 by micro dilution susceptibility test. The class given is functional. The procedure, abridged:
as §2

In data set [8] the test system is Salmonella typhi. The experiment in a line: Antibacterial activity against Salmonella typhi CMCC 44102 by micro dilution susceptibility test. The class given is functional, Salmonella enterica subsp. enterica serovar Typhi. The conditions noted are these: Salmonella enterica. The procedure, abridged:
as §1

Data set [9] has as its system Shigella dysenteriae. Briefly: Antibacterial activity against Shigella dysenteriae CMCC 51252 by micro dilution susceptibility test. In kind it is functional. The procedure, abridged:
as §1

For data set [10], the system named is Staphylococcus aureus. Briefly: Selectivity ratio of MIC for methicillin-resistant Staphylococcus aureus NCTC 10442 to MIC for methicillin-resistant Staphylococcus aureus JCSC 4788. The class given is functional.
Data set [11] in a line: Selectivity ratio of MIC for methicillin-resistant Staphylococcus aureus N315 to MIC for methicillin-resistant Staphylococcus aureus JCSC 4788. The class given is functional.
The subject of data set [12] is RAW264.7. Briefly: Cytotoxicity against mouse RAW264.7 cells by MTT assay. In kind it is cell-based. The essentials: (§3)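 MTT viability assay after 24 h exposure to compound at 1.5625–100 µg mL⁻¹; control cells received DMSO at 0.5% (highest test-well level); IC50 given as mean ± SD of at least triplicate runs.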
For orientation: Formazan colour is commonly taken as a measure of viable cells.

For data set [13], the system named is MCF7. Briefly: Cytotoxicity against human MCF7 cells by MTT assay. The class given is cell-based. The essentials: as §3
The nature of data set [14]: Selectivity ratio of IC50 for human SF268 cells to MIC for methicillin-resistant Staphylococcus aureus JCSC 4788. The class given is toxicity. The essentials:
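Ratio of 24 h MTT cytotoxicity IC50 (compound 1.5625–100 μg mL−1, 0.5% DMSO control) to MIC against MRSA JCSC 4788 from CLSI microbroth dilution in MHB; IC50 values expressed as mean ± SD.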

Data set [15] relates to Staphylococcus aureus. Briefly: Bactericidal activity against methicillin-resistant Staphylococcus aureus JCSC 4788 assessed as reduction in colony forming units at 4 times MIC measured after 4 hrs by time kill assay relative to control. The class given is functional. On the set-up: scale not given: the % may be the effect or the level left. The essentials: (§4)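 Time-kill per CLSI: overnight MRSA JCSC 4788 adjusted in 0.85% NaCl to 10^6–10^7 CFU mL−1 and exposed to 0.5×, 1×, 2× and 4× MIC at 35 °C, vancomycin as comparator. Viable plate counts at 0.5, 2, 4, 8 and 24 h; two independent experiments.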

The subject of data set [16] is Staphylococcus aureus. The experiment in a line: Bactericidal activity against methicillin-resistant Staphylococcus aureus JCSC 4788 assessed as reduction in bacterial growth at 0.5 to 1 times MIC measured within 8 hrs by time kill assay relative to control. The class given is functional. Details: scale not given: the % may be the effect or the level left. The procedure, abridged: as §4

For data set [17], the system named is Staphylococcus aureus. The experiment in a line: Bactericidal activity against methicillin-resistant Staphylococcus aureus JCSC 4788 assessed as bacterial killing at 2 MIC measured within 2 hrs by time kill assay relative to control. The class given is functional. The procedure, abridged: as §4
In data set [18] the test system is Staphylococcus aureus. The experiment in a line: Bactericidal activity against methicillin-resistant Staphylococcus aureus JCSC 4788 assessed as bacterial killing at 4 MIC measured within 0.5 hrs by time kill assay relative to control. The class given is functional. The essentials: as §4
Data set [19] deals with Staphylococcus aureus. The experiment in a line: Induction of cytoplasmic membrane hyperpolarization in methicillin-resistant Staphylococcus aureus JCSC 4788 at 1 to 2 times MIC measured after 2 mins by Disc3(5) staining based fluorescence spectrophotometric method. In kind it is functional, organism-based. The essentials:
(§5)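 Exponential-phase MRSA JCSC 4788 washed and set to OD620 0.1 in 5 mM HEPES pH 7. Cells loaded with 0.4 μM DiSC3(5) plus 100 mM KCl for 20 min at 37 °C with agitation. Compound added at 0.5–8× MIC and fluorescence followed at ex 660/em 670 nm; mean ± SD.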

Data set [20] has as its system Staphylococcus aureus. Briefly: Induction of cytoplasmic membrane hyperpolarization in methicillin-resistant Staphylococcus aureus JCSC 4788 at 4 to 8 times MIC measured up to 9 mins by Disc3(5) staining based fluorescence spectrophotometric method. The class given is functional, organism-based. The procedure, abridged:
as §5

Data set [21] deals with Staphylococcus aureus. The experiment in a line: Induction of morphological changes in methicillin-resistant Staphylococcus aureus JCSC 4788 assessed as cytoplasmic membrane disruption at 4 times MIC measured after 3 hrs scanning electron microscopic analysis. In kind it is functional, organism-based. The essentials: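 Exponential-phase MRSA JCSC 4788 treated at 37 °C and washed. Cells prefixed overnight in 0.1 M phosphate pH 7.2 with 2% glutaraldehyde and 2.5% paraformaldehyde, then post-fixed in 1% OsO4 for 2 h. Samples ethanol-dehydrated, freeze-dried, gold-coated and imaged by SEM.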

In data set [22] the test system is Staphylococcus aureus. The experiment in a line: Antibacterial activity against methicillin-resistant Staphylococcus aureus JCSC 4788 at sub-MIC re-passaged at 24 hrs intervals for 20 times by micro dilution susceptibility test. In kind it is functional, organism-based. The essentials: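 Exponential-phase MRSA JCSC 4788 at 37 °C passaged into fresh MHB containing compound at a sub-inhibitory concentration and re-passaged at 24 h intervals up to at least 20 passages; MIC then redetermined by CLSI microbroth dilution in MHB. Resistance defined as a more than 4-fold increase over the initial MIC.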

The subject of data set [23] is Staphylococcus aureus. Briefly: Antibacterial activity against methicillin-resistant Staphylococcus aureus JCSC 4788 in Balb/c mouse skin infection model assessed as reduction in infection-induced morbidity by measuring decrease in wound size at 40 ug administered as single dose via intradermal route measured daily for 11 days. The class given is functional, organism-based. The essentials:
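Female BALB/c mice (18–20 g) injected intradermally in abdominal skin with 0.1 mL of MRSA JCSC 4788 (1×10^8 CFU) mixed with a single 40 μg dose in DMSO; DMSO-vehicle controls. Body weight and lesion size recorded daily for 11 days, ulcers imaged at 3 and 8 days; n = 6, mean ± SD.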

In brackets after ≈: the same amount, converted by molar mass. Activity calls are given as the source filed them.

A word on the MIC: it is the lowest concentration that inhibits growth of the organism. One may read the IC50 as the point on the concentration scale where inhibition reaches its midpoint. With `CCCCCCCC(=O)c1c(O)cc(O)c2c1OC1=C(C(=O)C(C)(C)C(=O)C1(C)C)C2CC(C)C` (stereo not drawn), the MIC in data set [1] is 0.25 µg/mL (≈ 0.516 µM); in [2], 0.25 µg/mL (≈ 0.516 µM); in data set [3], 0.25 µg/mL (≈ 0.516 µM); in data set [4], 0.25 µg/mL (≈ 0.516 µM); in [5], above 32 µg/mL; in data set [6], above 32 µg/mL. In addition, the MIC in data set [7], in data set [8] and in data set [9] was above 32 µg/mL each time. Moreover, the Selectivity ratio was 0.5 - 2 in data set [10], 0.5 to 2 in data set [11] and 40.6 in data set [14]. In addition, the IC50 in data set [12] was found to be 5.6 µg/mL (≈ 11.6 µM); in data set [13] it was 9.98 µg/mL (≈ 20.6 µM). For the same compound, the Activity in data set [15] is 99.9%; in [16] it was above 90%; in data set [17], above 90%; in data set [18], above 90%. Moreover, the result in data set [19], in [20], in data set [21], in [22] and in data set [23] was Active.
